Measurements: ChEMBL document CHEMBL3244319, “Angiotensin II analogues. 14. Roles of the imidazole nitrogens of position-6 histidine in pressor activity” (1979)
Starred links: 1 amine or outer side, 2 acyl side, 3 side chain; linkers in the order of their positions; H or OH if unused. Non-standard residues stand in square brackets, D forms with d. Residues, ends and D or L forms follow the SMILES beside them. X4 = O=C([C@H](Cc1cc[nH]n1)N[*:1])[*:2]; 2Thi = N[C@@H](Cc1cccs1)C(=O)O; Orn = NCCC[C@H](N)C(=O)O

Organism: Rattus norvegicus
Assay: Pressor activity in rat relative to angiotensin-2
Format: functional
Method in brief: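 Male rats, anesthetized with pentobarbital, nephrectomized and treated with pentolinium; blood pressure rise recorded after dosing. Peptides dissolved in normal saline with 0.1% polyvinylpyrrolidone, held in siliconized glass containers. Activity expressed relative to [Asn1,Val5]angiotensin II set at 100.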

| Molecule | Activity |
| --- | --- |
| CC[C@H](C)[C@H](NC(=O)[C@H](Cc1ccc(O)cc1)NC(=O)[C@@H](NC(=O)[C@H](CCCN=C(N)N)NC(=O)[C@@H](N)CC(=O)O)C(C)C)C(=O)N[C@@H](Cc1c[nH]cn1)C(=O)N1CCC[C@H]1C(=O)N[C@@H](Cc1ccccc1)C(=O)O | 4% |
| CC[C@H](C)[C@H](NC(=O)[C@H](Cc1ccc(O)cc1)NC(=O)[C@@H](NC(=O)[C@H](CCCN=C(N)N)NC(=O)[C@@H](N)CC(=O)O)C(C)C)C(=O)N[C@@H](Cc1cncn1C)C(=O)N1CCC[C@H]1C(=O)N[C@@H](Cc1ccccc1)C(=O)O | 0.05% |
| CC[C@H](C)[C@H](NC(=O)[C@H](Cc1ccc(O)cc1)NC(=O)[C@@H](NC(=O)[C@H](CCCN=C(N)N)NC(=O)[C@@H](N)CC(=O)O)C(C)C)C(=O)N[C@@H](Cc1cn(C)cn1)C(=O)N1CCC[C@H]1C(=O)N[C@@H](Cc1ccccc1)C(=O)O | 5% |
| CC[C@H](C)[C@H](NC(=O)[C@H](Cc1ccc(O)cc1)NC(=O)[C@@H](NC(=O)[C@H](CCCNC(=N)N)NC(=O)[C@@H](N)CC(=O)O)C(C)C)C(=O)N[C@@H](Cc1cccs1)C(=O)N1CCC[C@H]1C(=O)N[C@@H](Cc1ccccc1)C(=O)O (H-DRVYI[2Thi]PF-OH) | 10% |
| CC[C@H](C)[C@H](NC(=O)[C@H](Cc1ccc(O)cc1)NC(=O)[C@@H](NC(=O)[C@H](CCCNC(=N)N)NC(=O)[C@@H](N)CC(=O)O)C(C)C)C(=O)N[C@@H](CCCN)C(=O)N1CCC[C@H]1C(=O)N[C@@H](Cc1ccccc1)C(=O)O (H-DRVYI[Orn]PF-OH) | 0.03% |
| CC[C@H](C)[C@H](NC(=O)[C@H](Cc1ccc(O)cc1)NC(=O)[C@@H](NC(=O)[C@H](CCCNC(=N)N)NC(=O)[C@@H](N)CC(=O)O)C(C)C)C(=O)N[C@@H](Cc1cc[nH]n1)C(=O)N1CCC[C@H]1C(=O)N[C@@H](Cc1ccccc1)C(=O)O (H-DRVYI[X4]PF-OH) | 57% |
| H-DRVYIAPF-OH | 0.8% |
| H-DRVYIEPF-OH | 0% |
| H-DRVYIFPF-OH | 3% |
| H-DRVYIKPF-OH | 0.1% |
| H-DRVYILPF-OH | 0.02% |
| H-DRVYIMPF-OH | 0.2% |
| H-DRVYIRPF-OH | 0.01% |
